Our source for the cytotoxicity values is ChEMBL document CHEMBL4513216, “Probing the Open Global Health Chemical Diversity Library for Multistage-Active Starting Points for Next-Generation Antimalarials” (ACS Infect Dis, 2020).

A short description of the data set: Toxicity liver stage against HepG2, at 10uM. The conditions noted are these: human, HepG2-A16-CD81EGFP cells; read-out: INHIBITION
It is filed as cell-based. Details: test concentration 10 uM, cell line HepG2-A16-CD81EGFP. In a few lines:
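Uninfected HepG2-A16-CD81EGFP cells, 3 × 10^3 per well, 1536-well, plated on prespotted compound at 10 μM final, parasite-free screening media added to match infected plates; puromycin 10 μM positive, DMSO 0.5% negative; run in parallel with 48 h PbLuc assay at 37 °C, 5% CO2; viability by CellTiter-Glo luminescence, normalized to controls.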
For the molecule `CNc1nc(C(=O)NCC2CCOc3ccccc3C2)cs1` (configuration not stated), the cytotoxicity at 10 µM was 2.53%.
With `CCN1CCNC(=O)C12CCN(S(=O)(=O)c1ccc(F)cc1)CC2` the figure was 1.17%.
As for `Cc1cnn(C2CCCN(C(=O)c3ccnc(-n4cncn4)c3)C2)c1` (configuration not stated), the figure is -0.565%; as for `c1cncc(N2CCOCC3(CCCN(c4nncs4)C3)C2)c1` (configuration not stated), -1.42%; as for `Cc1ccc(NC2CCN(C(=O)c3cccc4ncccc34)CC2)nn1`, 7.51%.
With `O=C(N[C@@H]1CN(c2ncccn2)C[C@@H]2CCCO[C@@H]21)c1cnccn1` the figure was 0.199%.
For the molecule `CN(C)CC1(O)CCCN(C(=O)Cc2ccc(Cl)c(Cl)c2)C1` (configuration not stated), the cytotoxicity at 10 µM came to 0.355%.
Take `O=C(CCn1c(=O)oc2ccccc21)NCC(O)c1ccc(F)c(F)c1` (configuration not stated): the cytotoxicity at 10 µM is -12.5%.
Turning to `Cc1ccc(C(=O)N2CC(c3cccnc3)C2)cc1N1CCNC1=O`, the cytotoxicity at 10 µM was -4.57%.
With `Cn1ccc(C(=O)N2CCCC(c3cc(O)n(C)n3)C2)n1` (configuration not stated) the figure was -13.7%; with `Cc1ncc(CN2CCc3nc4cc(C(C)(C)C)nn4c(O)c3C2)n1C`, 8.62%; with `CC(C(=O)NC(N)=O)N1CCN(c2ccc(C#N)cc2F)CC1` (configuration not stated), -4.4%.
Consider `c1cc(CN2CCCC2)cc(-n2ccnc2-c2ccncc2)c1`, for which the cytotoxicity at 10 µM was -1.37%.
With `Cc1cccc(C(=O)N2CCN(S(C)(=O)=O)[C@@H](C)C2)c1C` the figure was 3.46%.
As for `Cc1ncsc1CN1CCOC(C)(C(N)=O)C1` (configuration not stated), the figure is 0.267%; as for `CC(C)c1nnc2n1CCN(Cc1ncc(-c3ccccc3)o1)C2`, -12.8%.
With `Cn1ccc2ccc(C(=O)NC3CCOC(C)(C)C3)cc21` (configuration not stated) the figure was 3.13%.
On to `Cc1ccccc1CN(C)C(=O)c1ccoc1`, for which the cytotoxicity at 10 µM worked out at 2.2%.
As for `CCn1nc(C)c(CCN2CC3(CCOC3)CCC2=O)c1C` (configuration not stated), the cytotoxicity at 10 µM was -118%.
With `O=C([C@H]1COC[C@H]2CN(C3CCOCC3)C[C@H]21)N1CCCO1` the figure was -4.68%; with `CCC(=O)Nc1ncn(Cc2cccnc2)n1`, -11.3%; with `CNC(=O)Cc1ccc(-n2ccnc2-c2cccc(C(=O)O)c2)cc1`, -7.9%.
As for `Cc1ccc(CN2CCNC(=O)C2CC(=O)NCc2n[nH]c(C)n2)cc1` (configuration not stated), the figure is -3.83%.
For the molecule `CC1CCN(CC(=O)NC2CCN(C(C)c3ccccc3)CC2)CC1` (configuration not stated), the cytotoxicity at 10 µM was -6.36%.
With `O=C(COc1ccccc1NCc1ccc(F)cc1)N1CCOCC1` the figure was -2.82%; with `COCCNC(=O)NC1(c2ccccc2F)CC1`, -0.421%.
As for `CS(=O)(=O)CCNC(=O)Nc1ccc(Cl)cc1-n1cccc1`, the cytotoxicity at 10 µM was 48.2%.
As for `c1cc(N2CCC(CN3CCOCC3)CC2)c2sccc2n1`, the figure is 10.8%.
With `CC1c2ncc(COCc3ccccn3)n2CCN1C1CCCC1` (configuration not stated) the figure was 12.8%; with `O=C(CCCc1cn[nH]c1)N1C[C@@H](CN2CCCC2)C[C@H](CO)C1`, -8.96%.
Consider `Cc1cc(C2CN(CC(=O)NCc3ccco3)CCO2)ccc1F` (configuration not stated), for which the cytotoxicity at 10 µM turned out to be 4.29%.
As for `O=C(C1CC1)N1CCC(c2nc(O)c3c(n2)CCN(C2CCCC2)C3)C1` (configuration not stated), the figure is 4.66%.
As for `Cc1cnn(CC2CN(Cc3csc(C(C)C)n3)CCO2)c1` (configuration not stated), the figure is 5.58%; as for `CC(C)n1cnc2c1C(C(=O)N(C)C)N(Cc1ccccc1)CC2` (configuration not stated), -2.56%; as for `COCc1noc(C2(c3ccc(OC)cc3)CCOCC2)n1`, -22.3%.
As for `Cc1ccccc1CN1CCN(C(=O)c2ccn(C(C)(C)C)c2)CC1`, the figure is -0.585%; as for `O=C(N1CCOCC1)N1C[C@@H]2OCCN(C(=O)c3ccco3)[C@@H]2C1`, -135%.
With `O=C(c1ccnn1COc1ccc(Cl)cc1)N1CCOCC1`, the cytotoxicity at 10 µM is -3.94%.
With `CC(C)N(C)CCCNC(=O)c1cnc(-c2ccccc2)nc1` the figure was -6.13%; with `COC(=O)N1CCC(NC(=O)Cn2cc(C)c3ccccc32)CC1`, -2.37%; with `Cc1ccc(-c2ccnc(N3CCC4(CCO4)CC3)n2)c(C)n1`, 2.05%.
Regarding `COc1cc(C)ccc1OCc1nc(C(=O)N2CCCO2)co1`, the cytotoxicity at 10 µM was -45.9%.
Consider `COCc1cnc2n1CCN(Cc1cccnc1)C2C` (configuration not stated), for which the cytotoxicity at 10 µM was -8.79%.
Take `Cc1ccc(C(=O)N2CCC3(CCC(=O)N(CCCO)C3)CC2)c(O)c1`: the cytotoxicity at 10 µM is 7.4%.
With `COc1ccc2c(c1)c(C(=O)Nc1cc(C)n(C)n1)cn2C(C)C` the figure was -1.33%.
With `Cc1cc(C)n(C2CCCN(C(=O)c3cccc4[nH]ncc34)C2)n1` (configuration not stated), the cytotoxicity at 10 µM was determined as 6.22%.
Take `COc1cccc2c1OCCCN(Cc1ncccc1C(=O)O)C2`: the cytotoxicity at 10 µM came out at 4.12%.
With `Cc1nnc(NCC2(c3ccccc3)CC2)c(C#N)c1C` the figure was 3.51%; with `Cc1c(S(=O)(=O)NCC(C)C)cnn1C`, 4.54%.
As for `COc1ncccc1CN1C[C@@H]2CN(c3ncccn3)C[C@@H]2C1`, the figure is -5.11%; as for `C[C@@H]1CN(Cc2ccncc2)C[C@]1(C)O`, 1.6%.
As for `CCc1noc(CC)c1CNC(=O)Nc1ccc2[nH]nnc2c1`, the figure is 6%.
`CCCc1nnsc1C(=O)NCC(O)c1cccs1` (configuration not stated): the cytotoxicity at 10 µM came to 4.15%.
As for `Cc1nccn1CC1CCCN(Cc2ccc(-c3cccnc3)cc2)C1` (configuration not stated), the figure is 2.97%; as for `Cc1nn(C)c(C)c1C1CCCN1C(=O)c1ccc(CN(C)C)cc1` (configuration not stated), -7.79%.
With `Cn1ncc2c(NC3CCSC3)nc(-c3ccncc3)nc21` (configuration not stated) the figure was 21.6%; with `Cc1cc(NC(=O)N2CCCC(CO)C2)nn1-c1ccccc1Cl` (configuration not stated), 8.23%; with `O=C(c1cnc(-c2cccnc2)nc1)N1CCC(c2ccncc2)CC1`, -13.7%.
For `CC(O)CN1CCN(C(=O)c2cccn2Cc2ccccc2)CC1` (configuration not stated), the cytotoxicity at 10 µM was -8.87%.
As for `Cc1nc2c(c(=O)n1C)CCN(C(=O)CCc1ccccn1)CC2`, the figure is 14%.
Turning to `Cc1cc(NC(=O)C(C)N2CCN(c3ccccc3F)CC2)no1` (configuration not stated), the cytotoxicity at 10 µM was determined as 2.83%.
With `NC(=O)CS(=O)(=O)Cc1ccc(OCc2ccc(F)cc2)cc1` the figure was 4.93%; with `Cc1oc(C(=O)O)cc1S(=O)(=O)Nc1ccccc1F`, -2.8%.
As for `CNS(=O)(=O)c1ccc(CNC(=O)Nc2cc(C)on2)s1`, the figure is -2.34%; as for `CCCN1CCc2[nH]cnc2C12CCN(C(=O)CCn1cccn1)CC2`, 7.36%.
As for `CCOCCS(=O)(=O)c1nnc(NCCOC)s1`, the figure is -7.18%; as for `COCCN1CCN(C(=O)C[C@@H]2C[C@@H](C(C)C)[C@H](CC#N)C=C2C)CC1`, 0.788%.
Take `O=C1CCSCC(C(=O)NCc2nc(-c3ccccc3)no2)N1` (configuration not stated): the cytotoxicity at 10 µM is -4.66%.
On to `Fc1ccc(Oc2ccc(CNCC3CNc4ccnn4C3)cn2)cc1` (configuration not stated), for which the cytotoxicity at 10 µM is -11.6%.
Turning to `CC(=O)N1CCC(C(=O)Nc2nnc(C(F)(F)F)[nH]2)CC1`, the cytotoxicity at 10 µM is -3.37%.
In the case of `CN(C)c1nc2c(c(N3CCC(O)CC3)n1)CN(CC1CCNC1)CC2` (configuration not stated), the cytotoxicity at 10 µM was -10.5%.
For `CCn1ccc(-c2cc(NCCCOc3cccc(C)c3)nc(C)n2)n1`, the cytotoxicity at 10 µM is -5.65%.
On to `CC(C)N1CCO[C@H]2CN(Cc3cc[nH]n3)C[C@H]21`, for which the cytotoxicity at 10 µM was -108%.
With `CN(C)C(=O)CO[C@H]1CN(Cc2cccc(C#N)c2)[C@@H]2COC[C@H]12` the figure was 11.4%; with `CN(C)C(=O)CNC(=O)CCn1ncc2c(Cl)cccc21`, -4.84%; with `O=C(C1CCOCC1)N1CCc2ncc(CN3CCOCC3)n2CC1`, -79.6%.
As for `CCN1CCC(NC(=O)NC2CCOc3ccc(Br)cc32)CC1` (configuration not stated), the cytotoxicity at 10 µM is -1.15%.
As for `CC1(C)CNC(=O)CN(C(=O)CCc2ccccc2)C1`, the cytotoxicity at 10 µM was -8.57%.
With `CNc1nc(C2CCCN2)nc2c1CCN(S(=O)(=O)C1CCCCC1)C2` (configuration not stated) the figure was 9.17%; with `Cc1cc(C)c(CNC(=O)CCC2CCCO2)c(=O)[nH]1` (configuration not stated), 5.1%; with `O=C(c1c[nH]c(=O)c(Cl)c1)N1CCc2ccccc2C1`, -11.1%.
Take `O=c1c2c[nH]c(N3CCOCC3)nc-2cn1Cc1cccc(F)c1`: the cytotoxicity at 10 µM was -2.72%.
Turning to `COc1ccc(C2CCCN2S(=O)(=O)N(C)CC(C)C)cc1` (configuration not stated), the cytotoxicity at 10 µM is -6.72%.
As for `CC(C)OCCC(=O)N(C)c1ccc(F)c(Cl)c1`, the figure is -4.62%; as for `Cc1cccc(NC(=O)CNC(=O)c2ccccc2F)c1`, -1.24%.
Consider `O=c1[nH]nc2c(S(=O)(=O)N3CCOCC3)cccn12`, for which the cytotoxicity at 10 µM is -1.7%.
Regarding `CN1CCN(C(=O)c2n[nH]c3c2CN(C2CCOC2)CC3)CC1` (configuration not stated), the cytotoxicity at 10 µM is 1.52%.
As for `CC(=O)N1Cc2ccccc2CC1C(=O)Nc1cc(C)ccn1` (configuration not stated), the figure is -4.5%; as for `CCc1nc(CN2CCCN(C(=O)C(C)n3cncn3)CC2)cs1` (configuration not stated), -7.26%.
With `Cc1ccc(C2CN(CCCC#N)CCO2)c(C)c1` (configuration not stated) the figure was -2.16%; with `Cc1[nH]c(=O)[nH]c(=O)c1CN1CCCC(CCc2ccc(F)cc2F)C1` (configuration not stated), -1.64%; with `Cc1ccc(C(=O)Nc2c(C(=O)N(C)C)nn(C)c2C)cc1`, 5.59%.
As for `CNc1cc(C2CCCNC2)nc(C)n1` (configuration not stated), the figure is 8.37%; as for `CCC(CO)N(Cc1ccsc1)Cc1ccccc1C#N` (configuration not stated), 9.64%.
As for `COc1ccc(-n2cc(CNC(=O)c3ccc[nH]3)nn2)cc1`, the cytotoxicity at 10 µM was -10.9%.
Consider `COCCn1cc(C(=O)Nc2nc3c(s2)CCC3)c2ccccc21`, for which the cytotoxicity at 10 µM came to 77.9%.
As for `COC[C@@]12CCC[C@@H]1CN(C(=O)COC1CCCC1)C2`, the figure is 4.35%.
